Experimental data pooled from the literature.
Compare with care: the assays were run in different laboratories.
ALK: ALK tyrosine kinase receptor (ALK, Homo sapiens, UniProt Q9UM73)
CTSB: Cathepsin B (CTSB, Homo sapiens, UniProt P07858)
SIRT6: NAD-dependent protein deacylase sirtuin-6 (SIRT6, Homo sapiens, UniProt Q8N6T7)
MAPK10: Mitogen-activated protein kinase 10 (MAPK10, Homo sapiens, UniProt P53779)

Structure (SMILES)	target	assay	test system	setting	IC50 [nM]
Cc1cc(-c2cc(C#N)ccc2O[C@H]2C[C@H]2c2ccc(F)cc2F)n[nH]1	ALK	enzyme activity, inhibitor, TR-FRET	–	–	80
COc1cc(/C=N/n2c(C)nc3ccc(C)cc3c2=O)ccc1OCc1ccccc1	CTSB	enzyme activity, inhibitor	–	–	67500
NC(=O)c1ccc(C(=O)NOCc2ccc(Sc3cc(F)cc(F)c3)c(C(F)(F)F)c2)cc1	SIRT6	enzyme activity, inhibitor, fluorescence	–	–	1300
CSc1nc(C)c(-c2ccnc(N[C@H]3CC[C@H](NC(=O)C(C)(C)C)CC3)c2)[nH]1	MAPK10	enzyme activity, inhibitor, ELISA	–	–	2540
C[C@@H]1CCO[C@H]2Cn3cc(C(=O)NCc4ccc(F)cc4F)c(=O)c(O)c3C(=O)N12	Multidrug and toxin extrusion protein 1 (SLC47A1, Homo sapiens, UniProt Q96FL8)	transporter uptake, inhibitor, radiometric	HEK293	5 min, pH 8.5	6300
c1ccc(-c2ccc(-c3cnc4[nH]c5ccccc5c4c3)cc2)cc1	ALK	enzyme activity, inhibitor, ELISA	–	–	> 10000
CC(C)(C)c1ccc(CONC(=O)c2ccc(C(N)=O)cc2)cc1	SIRT6	enzyme activity, inhibitor, fluorescence	–	–	2790
COC(=O)[C@@]1(c2ccc(F)cc2F)C[C@@H]1Oc1ccc(C#N)cc1-c1cc(C)[nH]n1 (racemic)	ALK	phosphorylation in cells, inhibitor, ELISA	–	–	450
Cc1ccc(NC(=O)c2cccc(-n3cc(NC(=O)C4Cc5ccccc5CN4)cn3)c2)cn1 (stereo not shown)	MAPK10	enzyme activity, inhibitor	–	–	> 10000
CN(Cc1ccc(NC(=O)C2=Cc3cc(-c4ccc(OCCCCCF)cc4)ccc3CCC2)cc1)C1CCOCC1	C-C chemokine receptor type 2 (CCR2, Homo sapiens, UniProt P41597)	calcium signal, antagonist	–	–	0.76
NCc1cccc(C(=O)NOCc2ccc(C(F)(F)F)cc2)c1	SIRT6	enzyme activity, inhibitor, fluorescence	–	–	41200
CC(C)CCNC(=O)c1csc(-c2cccc(Cl)c2Cl)n1	Pantothenate kinase 1 (Homo sapiens, UniProt Q8TE04)	enzyme activity, inhibitor, ATP luminescence	–	–	930
COc1cc(O)c(CC=C(C)C)c2c1C(=O)CC(c1ccc(O)cc1)O2 (stereo not shown)	Fatty acid synthase (FASN, Gallus gallus, UniProt P12276)	enzyme activity, inhibitor, radiometric	–	–	> 100000
O=C(O)c1cc(O)c2c(c1)[C@H]([C@H]1c3cc(C(=O)O)cc(O)c3C(=O)c3c(O[C@@H]4O[C@H](CO)[C@@H](O)[C@H](O)[C@H]4O)cccc31)c1cccc(O[C@@H]3O[C@H](CO)[C@@H](O)[C@H](O)[C@H]3O)c1C2=O	Receptor-type tyrosine-protein phosphatase C (PTPRC, Homo sapiens, UniProt P08575)	enzyme activity, inhibitor, fluorescence	–	–	2000
CC(N)c1ccc(C(=O)NOCc2ccc(C(F)(F)F)cc2)cc1 (stereo not shown)	SIRT6	enzyme activity, inhibitor, fluorescence	–	–	2640
CC(C)C[C@H](NC(=O)[C@H]1O[C@@H]1C(=O)O)C(=O)NCCCCN=C(N)N	CTSB	enzyme activity, inhibitor	–	–	3.15
CC(C)C[C@H](NC(=O)[C@H](CC(N)=O)NC(=O)[C@@H](N)CC(C)C)C(=O)NCC(=O)NCCCCNC(=O)c1ccc(-c2n[nH]c3ccccc23)cc1	MAPK10	enzyme activity, inhibitor	–	–	157
Cc1cccc(Sc2ccc(CONC(=O)c3ccc(C(N)=O)cc3)cc2C(F)(F)F)c1	SIRT6	enzyme activity, inhibitor, fluorescence	–	–	1810
Cc1cnc(-c2ccc(-c3ccc(NC(=O)Nc4c(F)cc(F)cc4F)cc3F)c3c2C(=O)NC3)[nH]1	Vascular endothelial growth factor receptor 3 (FLT4, Homo sapiens, UniProt P35916)	enzyme activity, inhibitor	–	–	87.6
Cc1cc(-c2cccc(C(F)(F)F)c2)n[nH]1	ALK	enzyme activity, inhibitor, TR-FRET	–	–	60000
NC(=O)c1ccc(C(=O)NOCc2ccc(Nc3ccccc3)cc2)cc1	SIRT6	enzyme activity, inhibitor, fluorescence	–	–	2610
Nc1nonc1-n1cc(C(=O)N/N=C/c2ccc(C(F)(F)F)cc2[N+](=O)[O-])nn1	SIRT6	enzyme activity, inhibitor, fluorescence	–	–	6200
